Results from paper PMC5992689 (Molecular Therapy. Nucleic Acids, 2018).

Legend:
[1] = tested on: primary cultured astrocytes; assay: Binding of FITC-labeled peptides to cultured astrocytes; assay type: cell-based, C57BL/6 mice; conditions: FITC-labeled peptide 1 μg/mL, 24 hr, GFAP immunostaining
Method in brief: (§1)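 Cells were exposed to FITC-labelled peptide at 1 μg/mL in culture medium for 24 hr, fixed in 4% PFA and immunostained for MAP2 (NSC-34, maintained in DMEM/F12 with 10% FCS), GFAP (primary astrocytes) or Iba1 (primary microglia). Primary cultures came from C57BL/6 pups 1–2 days postpartum. FITC-positive marker cells were counted by confocal microscopy in six independent wells and averaged as a percentage; experiments were run in triplicate.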

[2] = tested on: primary cultured microglia; assay: Binding of FITC-labeled peptides to cultured microglia; assay type: cell-based, C57BL/6 mice; conditions: FITC-labeled peptide 1 μg/mL, 24 hr; for FITC labeling of primary cultured microglia (in words): Iba1 immunostaining; for percentage of FITC-positive microglia in all Iba1-positive cells: n = 6 wells
Method in brief: as §1

[3] = tested on: NSC-34 cells (neuron); assay: Binding of FITC-labeled peptides to neuronal cells; assay type: cell-based; conditions: FITC-labeled peptide 1 μg/mL, 24 hr, MAP2 immunostaining
Method in brief: as §1

[4] = tested on: CD86 (M1)-positive primary microglia; assay: CD86 immunocytochemistry of peptide-labeled microglia; assay type: cell-based, C57BL/6 mice; conditions: FITC-labeled peptide 1 μg/mL, 24 hr; n = 6 wells
Method in brief: (§2)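 Primary C57BL/6 microglia were isolated from 14-day mixed glial culture and incubated 24 hr with FITC-peptide at 1 μg/mL. They were then fixed in 4% PFA and immunostained for CD86 (M1) or CD206 (M2) with Alexa Fluor 555 secondaries. Marker-positive cells were counted by confocal microscopy as a percentage of FITC-positive microglia across six independent wells, with >1,000 cells in total and triplicate experiments.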

[5] = tested on: CD206 (M2)-positive primary microglia; assay: CD206 immunocytochemistry of peptide-labeled microglia; assay type: cell-based, C57BL/6 mice; conditions: FITC-labeled peptide 1 μg/mL, 24 hr; n = 6 wells
Method in brief: as §2

[6] = tested on: spinal cord astrocytes (GFAP) and microglia (Iba1); assay type: in vivo, C57BL/6 mice; conditions: 3 μg FITC-labeled peptide, intrathecal, 3 hr; MG1 compared with MG2
[7] = tested on: KT-5 cells (astrocytes); assay: Phage display panning; assay type: binding; conditions: 48 of the 58 phage plaques, astrocytes (KT-5)
Method in brief: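 A CX7C M13 library in Tris-buffered saline (pH 7.5) was given via tail vein to C57BL/6 mice. After 5 min, blood was removed transcardially, and spinal cords were homogenised in DMEM with protease inhibitor. Phage were titrated as plaques in E. coli ER2738, amplified and re-injected for three rounds. Three 5-min in vitro panning cycles on KT-5 cells followed, and pIII inserts of 50–58 phages were sequenced.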

Substance	FITC labeling of primary cultured astrocytes (in words) [1]	FITC labeling of primary cultured microglia (in words) [2]	percentage of FITC-positive microglia in all Iba1-positive cells [2]	FITC labeling of NSC-34 cells (in words) [3]	percentage of CD86-positive cells in the microglia labeled with the peptide [4]	percentage of CD206-positive cells in the microglia labeled with the peptide [5]	accumulation of peptide in the spinal cord tissues [6]	frequency of phage plaques [7]
C-HHSSSAR-C [MG1]	not observed	mainly present in Iba1-positive microglia	approximately 60%	not observed	40%	26%	greater accumulation of MG1 peptides than of MG2 peptides	
C-LNSSQPS-C [AS1]	only observed in astrocytes	not with MAP2 staining in neurons or Iba1 staining in microglia		not with MAP2 staining in neurons or Iba1 staining in microglia				83%
C-NTGSPYE-C [MG2]	not in the NSC-34 cells or astrocytes	observed only in the primary cultured microglia	approximately 40%	not in the NSC-34 cells or astrocytes	27%	47%		
